{
  "source": "paper PMC11579016",
  "about": "(Oncogenesis, 2024)",
  "key": {"PANC-1 lysate": {"test_system": "PANC-1 lysate", "assay": "Cleavage assay of SAPE-labeled ADAM9 bacteria with PANC-1 lysate", "type": "biochemical, human", "details": "highest PANC-1 lysate concentration, 3 h, FACS; dose-dependent", "method_in_brief": "(§1)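 ADAM9 substrate-displaying bacteria were subcultured 1:100 in LB for 45 min at 37 °C, induced with 0.04% arabinose for 1 h, then labeled with SAPE (final […]) for 1 h. 10^7 bacteria were incubated for 3 h with thrombin (final 75 nM) or dilutions of sonicated PANC-1 lysate, with PBS or reaction buffer as controls. After two PBS washes, SAPE-positive bacteria were counted by flow cytometry, with unlabeled bacteria as the negative control.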"}, "thrombin": {"biological_target": "thrombin (Homo sapiens, UniProt P00734)", "assay": "Cleavage assay of SAPE-labeled ADAM9 bacteria with thrombin", "type": "biochemical", "details": "75 nM thrombin, 3 h, FACS", "method_in_brief": "as §1"}, "rMMP9": {"biological_target": "rMMP9 (Homo sapiens, UniProt P14780)", "sequence (P14780 94-707, species assumed)": "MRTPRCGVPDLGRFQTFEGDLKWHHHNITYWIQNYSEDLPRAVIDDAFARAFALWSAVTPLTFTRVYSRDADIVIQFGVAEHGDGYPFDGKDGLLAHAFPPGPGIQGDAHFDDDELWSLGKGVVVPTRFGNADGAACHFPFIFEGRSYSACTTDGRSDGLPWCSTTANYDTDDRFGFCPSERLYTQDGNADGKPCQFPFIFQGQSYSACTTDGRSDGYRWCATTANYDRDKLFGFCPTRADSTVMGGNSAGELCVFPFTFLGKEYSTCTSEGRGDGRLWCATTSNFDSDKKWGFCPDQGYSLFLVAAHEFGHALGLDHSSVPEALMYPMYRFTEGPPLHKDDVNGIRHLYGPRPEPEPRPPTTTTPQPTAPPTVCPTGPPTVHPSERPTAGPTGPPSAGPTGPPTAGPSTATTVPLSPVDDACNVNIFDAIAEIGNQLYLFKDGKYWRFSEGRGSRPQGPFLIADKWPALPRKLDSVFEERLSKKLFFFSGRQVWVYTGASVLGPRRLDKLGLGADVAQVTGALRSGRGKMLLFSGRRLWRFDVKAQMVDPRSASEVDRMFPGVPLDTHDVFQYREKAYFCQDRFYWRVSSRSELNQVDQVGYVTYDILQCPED", "assay": "Cleavage assay of SAPE-labeled ADAM9 bacteria with rMMP9, alone or with S3304", "type": "biochemical", "details": "200 nM rMMP9, 3 h, FACS"}},
  "data": [
    {"sequence": "PLAQAVRSSK [ADAM9 substrate]", "values": [
      {"measurement": "ADAM9 substrate cleavage by PANC-1 lysate (loss of SAPE-positive bacteria)", "setting": "PANC-1 lysate", "result": "near-complete"},
      {"measurement": "effect on fluorescence of SAPE-labeled ADAM9 bacteria", "setting": "thrombin", "result": "did not reduce fluorescence"},
      {"measurement": "effect on SAPE-positivity of ADAM9 bacteria", "setting": "rMMP9", "result": "greatly reduced SAPE-positivity"}
    ]}
  ]
}
